Screening results as filed in PubChem BioAssay.
Hits are enriched below; roughly 3.9% of the tested compounds scored in any of these assays.
XBP1 UPR activ = activators of adaptive arm of unfolded protein response (XBP1) | CHO-XBP1 luciferase reporter, IRE1-XBP1 UPR activation, luminescence; percent of tunicamycin response, DMSO as zero | activation, % at 20 µM | 0.33% of 330,000 active | AID 463104;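 active = versus positive control, 20 µM dose yields 30% or more activation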
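Material: IRE1-XBP1 luciferase reporter CHO line / Quantity: one thousand reporter cells per well / Buffer or medium: F12 with 10% serum / Compound: 20 µM single concentration, DMSO 1% / Times: 6 h treatment, 37 °C / Detection: Steady-Glo luciferase glow luminescence, 10 min after reagent addition / Benchmarks: tunicamycin high, DMSO low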
tim10-1 inh = tim10-1 yeast growth inhibition; S. cerevisiae tim10-1 ts strain growth, BacTiter-Glo, 24 h; inhibition, % at 20 µM; 2.2% of 330,000 active;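 active = inhibition of at least 40%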;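 note: mutant grown at 25 °C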
tim23-1 inh = growth inhibitors of tim23-1 mutant yeast | S. cerevisiae tim23-1 growth, BacTiter-Glo luminescence, 24 h | 1.3% of 330,000 active | inhibition, % at 20 µM;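 active = growth inhibition of the mutant yeast at or above 50%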;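 note: temperature-sensitive mutant grown at 25 °C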
TIM10 inh = inhibits growth of TIM10 yeast strain. S. cerevisiae TIM10 strain growth, BacTiter-Glo luminescence, 24 h. inhibition, % at 10 µM. 1.4% of 330,000 active. AID 463195;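 active = inhibition of 40% or more at the single tested concentration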;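 note: wild-type TIM10 isogenic control strain grown at permissive 25 °C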
UPR CHOP act = activators of apoptotic arm of unfolded protein response (CHOP) | CHO-CHOP luciferase reporter, UPR activation, luminescence; percent of tunicamycin response over DMSO baseline | activation, % at 10 µM | 0.34% of 330,000 active | AID 449763;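 active = at 10 µM dose, activation of 40% or more, normalized to positive control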
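Evaluation: % reporter activation, DMSO baseline versus tunicamycin full activation; System: CHO-CHOP luciferase reporter cell line; Input: 500 cells/well; Incubation: 6 h compound treatment, 37 °C; Measured by: Steady-Glo luciferase luminescence; Dosing: one dose, 10 µM in 0.5% DMSO; Buffer or medium: F12 medium, 10% FBS; Benchmarks: positive tunicamycin 10 µg/mL, negative DMSO alone.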
tim10-1 confirm = confirmation of tim10-1 mutant yeast growth inhibitors | shares compounds with tim10-1 inh | S. cerevisiae tim10-1 ts strain growth, BacTiter-Glo, 24 h | inhibition, % at 20 µM | 56% of 7,400 active;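 active = inhibition of yeast growth at or above a set limit in either of two repeat tests at 20 µM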;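 note: tim10-1 mutant grown at permissive 25 °C to find synthetic lethal compounds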
Large screens that a line does not name were inactive (follow-up assays come after a bar, where shown).

Cc1sc(N)nc1C12CC3CC(CC(C3)C1)C2	tim10-1 inh 45.9 | tim10-1 confirm inactive
Nc1c(C(=O)NCc2ccc(F)cc2)c2nc3ccccc3nc2n1CCCN1CCOCC1	tim10-1 inh 60.2 | tim10-1 confirm inactive
COC1C(C)=C(C)C(=O)N1Cc1ccc(F)cc1 (stereo not drawn)	none
O=C(Nc1nc2ccccc2s1)C1CC(=O)N(c2ccccc2)C1 (stereo not drawn)	none
CCC(=O)N1c2ccc(S(=O)(=O)CCC(=O)N3CCn4c3nc3ccccc34)cc2CC1C (stereo not drawn)	tim10-1 inh 44.7 | tim10-1 confirm inactive
Cc1ccccc1NC(=O)CSc1nc(N)c2c3c(sc2n1)CSC(C)(C)C3	tim10-1 inh 43.3 | tim10-1 confirm 33.4
CCN(C(=O)CSc1n[nH]c(N)n1)c1cccc2ccccc12	none
Cc1ccc(CC(=O)Nc2nc3ccccc3s2)cc1	tim10-1 inh 44 | tim10-1 confirm inactive
COC(=O)COc1ccc(-c2nccc(-c3ccccn3)n2)cc1	tim10-1 inh 43.4 | tim10-1 confirm 31.2
CCN(Cc1ccccc1)S(=O)(=O)c1ccc(C(=O)N(CCCN(C)C)c2nc3cc4c(cc3s2)OCCO4)cc1	tim10-1 inh 46.2 | tim10-1 confirm inactive
CN(CC(=O)Nc1ccccc1Br)C(=O)COc1ccc2ccccc2c1	none
O=C(N/N=C/C(Br)=C/c1ccccc1)c1ccccc1[N+](=O)[O-]	none
Cc1cccc(N2CCN(C(=O)c3ccc(CS(=O)Cc4ccc(Cl)cc4)o3)CC2)c1C (stereo not drawn)	tim10-1 inh 54.2 | tim10-1 confirm inactive
CC(=O)Nc1ccc(S(=O)(=O)NC2(C(F)(F)F)C(=O)Nc3c2c(=O)[nH]c(=O)n3Cc2ccco2)cc1 (stereo not drawn)	none
COc1ccc(NS(=O)(=O)c2cccc(C(=O)NCC3(N(C)C)CCCCC3)c2)cc1	none
COc1ccc(CCNC(=O)CSc2ccc3ccccc3c2)cc1OC	none
CCOC(=O)C(C)Sc1nc2c(cnn2-c2ccc(F)cc2)c(=O)[nH]1 (stereo not drawn)	none
COc1cc(C2C(C#N)=C(N)OC3=C2C(=O)CC(C)(C)C3)cc2c1OCO2 (stereo not drawn)	none
Cc1ccc(NC(=O)C(C)OC(=O)CCN=C2NS(=O)(=O)c3ccccc32)cc1 (stereo not drawn)	none
O=C(c1cc(C(=O)c2ccco2)cc(C(=O)c2ccco2)c1)c1ccco1	none
COc1ccc(-c2cc(=O)oc3cc(OC(=O)C4CCCCC4)c(Cl)cc23)cc1	tim10-1 inh 44.0 | tim10-1 confirm 36.1
Cc1sc2nc(-c3ccco3)oc(=O)c2c1C	tim10-1 inh 42 | tim10-1 confirm inactive
COc1ccnc2c1c(=O)n(Cc1ccc(Cl)cc1)c(=O)n2C	none
O=C(NCC1CCOCC1)C1CCC(=O)N(Cc2cccc(C(F)(F)F)c2)C1 (stereo not drawn)	none
COc1ccc(/C=C/C(=O)CC(O)(c2ccccc2)C(F)(F)F)cc1 (stereo not drawn)	tim10-1 inh 46.5 | tim10-1 confirm 35.6
COCCCN(C(=O)C(C)Oc1ccc(Br)cc1)c1c(N)n(Cc2ccccc2)c(=O)[nH]c1=O (stereo not drawn)	none
CCOc1ccccc1N1CCN(C(=O)c2cc3cc(OC)ccc3[nH]2)CC1	none
CCCC(=O)NC(=S)Nc1cccc(NC(=O)c2ccccc2)c1	none
CCCCCC1CC(CC(C)C(=O)Nc2nncs2)C(=O)O1 (stereo not drawn)	none
O=C(O)/C(=C\c1ccc(-c2ccccc2[N+](=O)[O-])o1)c1ccccc1	tim10-1 inh 40.2 | tim10-1 confirm 51.5
Cc1cc(SCC(=O)Nc2cccnc2Cl)nc2ccccc12	none
Cc1nonc1C(=O)N/N=C/c1ccc(O)cc1O	tim10-1 inh 45.7 | tim10-1 confirm inactive
Cn1cccc1/C=C1\CCC/C(=C\c2cccn2C)C1=O	tim10-1 inh 49.8 | tim10-1 confirm inactive
COc1ccc2c(=O)c3c(=O)n(Cc4ccco4)c(-c4cc(OC)c(OC)c(OC)c4)nc3oc2c1	none
COc1ccc2c(COC(=O)CNC(=O)C34CC5CC(CC(C5)C3)C4)cc(=O)oc2c1	tim10-1 inh 42.0 | tim10-1 confirm inactive
COc1ccc(S(=O)(=O)N(C)c2ccc(C(=O)N3CCCCC3)cc2)cc1OC	none
Cc1cccc(NS(=O)(=O)c2ccc(C)c(C(=O)NCC(c3ccco3)N3CCCCC3)c2)c1 (stereo not drawn)	none
CC1(C)CC(=O)c2sc(NC(=O)CCS(=O)(=O)c3ccccc3)nc2C1	tim10-1 inh 46.0 | tim10-1 confirm 37.2
COc1cc(OC)cc(C(=O)NNC(=O)NC2CCCCC2)c1	none
CCOC(=O)c1ccc(N=Cc2c(O)c3ccccc3oc2=O)cc1	none
CC(C)c1ccc(NC(=S)Nc2ccc3cn[nH]c3c2)cc1	tim10-1 inh 43.5 | tim10-1 confirm inactive
Cc1ccc(Cl)cc1NC(=O)c1ccccc1OCC(=O)Nc1ccc(Cl)cc1	tim10-1 inh 48.1 | tim10-1 confirm inactive
O=c1cc(-c2ccccc2)oc2ccccc12	none
Cc1ccc(/C(N)=N/OC(=O)C(C)c2ccc([N+](=O)[O-])cc2)cc1 (stereo not drawn)	tim10-1 inh 46.1 | tim10-1 confirm 50.7
COc1ccc(C=O)cc1OC(=O)N1CCOCC1	none
O=C(Nc1ccccc1Cl)C1CCCN(c2ncnc3c2nc2n3CCCCC2)C1 (stereo not drawn)	tim10-1 inh 54.1 | tim10-1 confirm inactive
COCCCNC(=O)C[C@H]1C[C@H](C(=O)N2CCOCC2)[C@@]2(CCC3CCCC3)c3[nH]c4ccc(Cl)cc4c3CCN2C1=O	none
O=Cc1ccccc1Oc1nc(N2CCOCC2)nc(N2CCOCC2)n1	tim10-1 inh 45.0 | tim10-1 confirm 40.6
C=CCn1c(Cc2cccs2)nnc1SCC(=O)c1cccc(Br)c1	tim10-1 inh 41.1 | tim10-1 confirm inactive
CN(Cc1ccccc1)C(=O)CSc1nc2c(c(C(F)(F)F)n1)CCc1ccccc1-2	tim10-1 inh 43.5 | tim10-1 confirm inactive
O=C(Cc1ccccc1F)Nc1nc(-c2ccc(F)c(F)c2)cs1	none
CCc1cccc(NC(=O)C2CCCN(c3ncnc4c3nc3n4CCCCC3)C2)c1 (stereo not drawn)	tim10-1 inh 40.4 | tim10-1 confirm inactive
CC(C)C[C@H](NC(=O)c1nc[nH]c1C(=O)NCc1ccc(CNC(=O)OC(C)(C)C)cc1)C(=O)OCc1ccccc1	none
COc1ccc(C(=O)/C=C2/c3ccccc3CC(C)(C)N2C)cc1	tim10-1 inh 46.7 | tim10-1 confirm inactive
CC(C)(C)c1ccc(NC(=O)CON=C(N)c2ccccc2)cc1	none
